# Results from PubChem BioAssay.
# The source made the active and inactive calls.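 Rule for the calls, unless noted: active = compounds giving at least 50% inhibition in the cell-based MKP-3 phosphatase rescue imaging test; inactive = the rest.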
# Assays:
# [1] = inhibitors of TNFa-induced NFkB p65 translocation, primary screen, imaging, HUVEC, MLSMR starter and 10KST1 sets (AID 438;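 active = inhibition above 20% together with a positive visual image hit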;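 note: compound added about 3h40 before a 20 min TNFalpha stimulation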;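 for inhibition: signal is the nuclear over cytoplasmic p65 intensity ratio per well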); conditions: HUVEC TNFa-induced p65 nuclear translocation; cell count: measured here: nuclei count (cytotoxicity indicator), at 2.08 µM; inhibition: at 2 µM, stronger effect = higher value, 0% TNFa-plus-vehicle, 100% no-TNFa wells
# [2] = inhibitors of E-selectin induction by TNFa, primary screen, imaging, HUVEC, immunofluorescence, MLSMR starter and 10KST1 sets (AID 487;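 active = visually confirmed hit in the image check and inhibition above 20%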;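 for inhibition: signal is fraction of cell area covered by stained E-selectin grains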;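 for nuclei count: 100% = median nuclei count of all wells on the same plate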); conditions: HUVEC TNFalpha-induced E-selectin immunofluorescence imaging, at 2 µM; inhibition: stronger effect = higher value; nuclei count: measured here: cell number, toxicity
# [3] = DUSP6 inhibitors restoring Erk phosphorylation by chemical complementation, primary imaging in DUSP6-transfected HeLa (AID 609); conditions: HeLa MKP-3 transfected, phospho-Erk imaging KS statistic, at 10 µM, cells stimulated with TPA for 15 min;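 for inhibition: phospho-Erk level distribution per well compared with pooled transfected vehicle control wells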
# [4] = molecular target: Dual specificity protein phosphatase 6 (Homo sapiens) (UniProt Q16828); experiment: as above; conditions: HeLa MKP-3 transfected, phospho-Erk imaging KS statistic; at 10 µM; stronger effect = higher value; cells stimulated with TPA for 15 min
# Dual specificity protein phosphatase 6 (Homo sapiens), sequence (Q16828 whole entry, looked up): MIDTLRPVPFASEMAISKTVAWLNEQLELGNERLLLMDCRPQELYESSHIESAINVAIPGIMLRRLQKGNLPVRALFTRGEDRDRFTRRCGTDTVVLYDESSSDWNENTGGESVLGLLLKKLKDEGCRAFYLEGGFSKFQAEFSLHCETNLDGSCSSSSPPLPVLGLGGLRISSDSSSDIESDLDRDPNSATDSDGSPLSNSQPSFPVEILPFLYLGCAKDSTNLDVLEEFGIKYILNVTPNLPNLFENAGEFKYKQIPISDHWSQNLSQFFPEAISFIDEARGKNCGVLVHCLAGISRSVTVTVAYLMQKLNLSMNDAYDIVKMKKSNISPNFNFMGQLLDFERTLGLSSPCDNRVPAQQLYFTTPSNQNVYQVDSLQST
# [5] = molecular target: Voltage-gated potassium channel subunit beta-2 (Rattus norvegicus) (UniProt P62483); experiment: KvBeta enzyme negative modulators, primary screen, biochemical, NADPH fluorescence (AID 622;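 active = fluorescence slope higher than the sample average by over 3 SD, cut at about -0.22 in these data, passing the limit was not always enough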;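 note: slope of raw intensity against log time taken from 70 to 1610 s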); conditions: recombinant KvBeta, 4-cyanobenzaldehyde reduction, at 10 µM, stronger effect = higher value
# Voltage-gated potassium channel subunit beta-2 (Rattus norvegicus), sequence (P62483 whole entry, looked up): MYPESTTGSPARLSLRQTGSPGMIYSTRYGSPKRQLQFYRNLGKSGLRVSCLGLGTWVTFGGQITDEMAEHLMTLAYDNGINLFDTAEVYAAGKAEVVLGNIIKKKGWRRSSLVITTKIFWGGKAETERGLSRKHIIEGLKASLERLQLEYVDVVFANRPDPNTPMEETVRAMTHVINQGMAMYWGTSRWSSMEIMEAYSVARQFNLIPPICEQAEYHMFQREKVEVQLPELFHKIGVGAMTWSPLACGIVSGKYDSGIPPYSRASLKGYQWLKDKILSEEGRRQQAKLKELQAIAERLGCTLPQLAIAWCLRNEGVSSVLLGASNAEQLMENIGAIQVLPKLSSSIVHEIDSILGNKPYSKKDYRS
# [6] = molecular target: Voltage-gated potassium channel subunit beta-2 (Rattus norvegicus) (UniProt P62483); experiment: KvBeta positive modulators, primary screen, biochemical, NADPH fluorescence (AID 623;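 active = NADPH fluorescence slope more negative than the mean of all samples by about 3 SD, 99.7% confidence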;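 note: fluorescence intensity change per second fitted from 20 to 320 s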); conditions: Recombinant KvBeta, NADPH fluorescence decrease slope, 10 min; at 10 µM; stronger effect = lower value
# [7] = molecular target: Alpha-2C adrenergic receptor (Homo sapiens) (UniProt P18825); experiment: modulators of alpha2C/GIRK thallium flux, primary screen, cell-based, HEK293 alpha2C/GIRK1/2 (AID 624;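 active = fluorescence slope after compound addition differing from the mean of all screened samples at 99.7% confidence, in either direction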;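 note: slope of fluorescence ratio to pre-addition baseline per second over 15 to 24 s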); conditions: thallium flux BTC fluorescence, at 10 µM, actives lie on both sides
# Alpha-2C adrenergic receptor (Homo sapiens), sequence (P18825 whole entry, looked up): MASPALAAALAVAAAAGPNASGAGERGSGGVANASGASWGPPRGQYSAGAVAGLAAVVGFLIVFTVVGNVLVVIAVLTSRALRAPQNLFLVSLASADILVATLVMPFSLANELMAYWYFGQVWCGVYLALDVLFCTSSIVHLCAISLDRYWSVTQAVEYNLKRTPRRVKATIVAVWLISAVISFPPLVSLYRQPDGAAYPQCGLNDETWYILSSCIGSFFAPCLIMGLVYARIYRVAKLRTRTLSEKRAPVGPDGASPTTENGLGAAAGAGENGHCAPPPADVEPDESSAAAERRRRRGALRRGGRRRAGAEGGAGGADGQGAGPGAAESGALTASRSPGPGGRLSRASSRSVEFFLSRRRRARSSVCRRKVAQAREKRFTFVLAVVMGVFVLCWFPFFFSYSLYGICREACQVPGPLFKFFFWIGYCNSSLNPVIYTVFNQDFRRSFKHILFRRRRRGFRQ
# [8] = inhibitors of larval lipid processing in zebrafish, primary screen, whole organism, PED6 fluorescence, gall bladder and intestine (AID 686;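 active = a full or partial loss of lipid-probe fluorescence in the fish gall bladder, intestine or both, judged by eye; inactive = no fluorescence loss, or compound toxic to the fish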;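 note: larvae 5 to 7 days old with five fish per well; signal comes from phospholipase A2 cleavage of quenched PED6 carried via bile; overnight exposure to compound and PED6 before scoring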); conditions: Zebrafish larvae PED6 lipid processing, fluorescence scoring; screened at 20 µM (by protocol)
# Method in brief: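 Test system – live zebrafish larvae aged 5-7 days, whole organism · Buffer or medium – E3 fish medium · Reagent – quenched phospholipase substrate PED6, 100 nM final, ingested by larvae · Doses – 20 µM single dose · Incubation – overnight compound and PED6 incubation · Technique – visual fluorescence microscopy scoring of gall bladder, gut · Read-out basis – visual per-well fluorescence inhibition score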
# [9] = inhibitors of Chlamydomonas gravitaxis, primary screen, whole organism, Chlamydomonas reinhardtii, WT vs cilia-less mutant, absorbance, 96-well (AID 463189;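 active = inhibition at or above 50% relative to wild type and mutant plate controls; inactive = inhibition below 50%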;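 note: 0% = wild type cc124 cells in DMSO and 100% = ciliumless bld1 mutant cells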); conditions: OD600 absorbance, 2 days, at 10 µM, stronger effect = higher value
# [10] = measured here: cell density z-score
# [11] = measured here: nuclear c-Myc green intensity z-score
# [12] = measured here: nuclear pErk red intensity z-score, stronger effect = higher value
Compound,cell count [1],inhibition [1],inhibition [2],nuclei count [2],"z-score [3, 10]","z-score [3, 11]","z-score [3, 12]",inhibition [4],fluorescence slope [5],NADPH fluorescence slope [6],slope [7],outcome [8],inhibition [9]
O=C1CC(NCc2ccc3c(c2)OCO3)C(=O)N1Cc1ccc2c(c1)OCO2 (stereo unspecified),521,5.6% (inactive),-127% (inactive),139%,0.834,0.684,-0.627,15.8% (inactive),-0.505 (inactive),-3.7e-05 (inactive),0.00655 (inactive),inactive,17.7% (inactive)
CSc1nc(N)c(C#N)c(-c2ccccc2Cl)c1C#N,361,-5.2% (inactive),16.8% (inactive),95%,-2.2,1.67,-0.0312,-2.07% (inactive),-0.456 (inactive),-0.000311 (inactive),0.00479 (inactive),inactive,-18.7% (inactive)
Cc1c(N2C(=O)SC(CC(=O)O)C2=O)c(=O)n(-c2ccccc2)n1C (stereo unspecified),500,1.9% (inactive),-80.6% (inactive),128%,-1.16,-0.83,-0.709,-10.5% (inactive),-0.518 (inactive),-3.7e-05 (inactive),0.00585 (inactive),inactive,-1.65% (inactive)
CC1CN(C2CCN(S(=O)(=O)c3ccccc3)CC2)CC(C)O1 (stereo unspecified),451,-10.8% (inactive),-248% (inactive),159%,1.27,-1.71,-0.713,4.37% (inactive),-0.322 (inactive),-2.3e-05 (inactive),0.00481 (inactive),inactive,6.96% (inactive)
Cc1nc(N2CCOCC2)c(C#N)c2c1COC(C)(C)C2,582,-0.2% (inactive),-43.9% (inactive),99.8%,-1.02,1,-1.11,3.66% (inactive),-0.521 (inactive),-4.3e-05 (inactive),0.00501 (inactive),inactive,-6.08% (inactive)
N#CC1=C(N)NC(SCc2ccc(F)cc2)=C(C#N)C12CCCCC2,614,-15.5% (inactive),24.8% (inactive),164%,-0.696,-0.0167,-0.195,6.04% (inactive),-0.404 (inactive),-4.7e-05 (inactive),0.0043 (inactive),inactive,-1.21% (inactive)
CC(C)Cc1nc(NCCN2CCOCC2)c(C#N)c2c1COC(C)(C)C2,572,2.6% (inactive),-114% (inactive),192%,-1.39,1.03,0.72,-6.86% (inactive),-0.302 (inactive),2.3e-05 (inactive),0.00502 (inactive),inactive,4.53% (inactive)
COc1cccc2c(=O)c(SC(F)(F)C(F)C(F)(F)F)c(C)[nH]c12 (stereo unspecified),311,-0.8% (inactive),-14.2% (inactive),105%,0.112,2.52,-0.995,-2.91% (inactive),-0.393 (inactive),-3e-05 (inactive),0.00581 (inactive),inactive,-12.2% (inactive)
Cc1cc2c(c(=O)n1CC1CCCO1)C(c1ccc3c(c1)OCO3)C(C#N)=C(N)O2 (stereo unspecified),430,-3.9% (inactive),-118% (inactive),138%,-0.219,0.61,1.43,-2.91% (inactive),-0.369 (inactive),-4.9e-05 (inactive),0.00655 (inactive),inactive,-9.27% (inactive)
CC(C)CC(C(=O)O)C(C)CC(=O)Nc1ccn(-c2ccccc2)n1 (stereo unspecified),345,-19.4% (inactive),-326% (inactive),150%,1.41,-1.41,-0.175,15.1% (inactive),-0.401 (inactive),-3.3e-05 (inactive),0.0075 (inactive),inactive,13.3% (inactive)
C=C1c2cc(OC)ccc2NC(=O)N1CC,611,0.3% (inactive),-36.5% (inactive),127%,0.269,0.973,-0.0863,-4.7% (inactive),-0.452 (inactive),-0.0002 (inactive),0.00447 (inactive),inactive,5.59% (inactive)
COc1ccc(OC)c(NC(=O)CSC2=C(C#N)C(c3ccco3)C3=C(CCCC3=O)N2)c1 (stereo unspecified),356,-6.8% (inactive),-37.1% (inactive),141%,-0.66,-0.0626,0.62,-6.59% (inactive),-0.404 (inactive),-0.000112 (inactive),0.00599 (inactive),inactive,20.2% (inactive)
CCCSc1nc(N2CCCC2)c2c(c1C#N)CC(C)(C)OC2,521,-7.7% (inactive),-153% (inactive),173%,1.7,-1.87,-0.14,36.9% (inactive),-0.322 (inactive),4.6e-06 (inactive),0.00655 (inactive),inactive,9.15% (inactive)
CC1(C)Cc2c(sc3nc4n(c(=N)c23)CCC4)CO1,678,-24.9% (inactive),-38.1% (inactive),164%,-0.552,1.24,2.19,-13.9% (inactive),-0.416 (inactive),-4.6e-05 (inactive),0.00517 (inactive),inactive,-6.56% (inactive)
COc1cccc(-c2nc(N3CCCCC3)c3ccccc3n2)c1O,528,1.2% (inactive),-31.1% (inactive),142%,1.81,0.268,-0.772,1.6e-07% (inactive),-0.405 (inactive),-3.2e-05 (inactive),0.0042 (inactive),inactive,15% (inactive)
Cc1cccc(OCc2nc(C)cc(=O)[nH]2)c1,594,-7.7% (inactive),-84.7% (inactive),173%,2.18,0.349,-1.33,14% (inactive),-0.409 (inactive),-2.4e-05 (inactive),0.00552 (inactive),inactive,-4.66% (inactive)
COc1cc(C2C(C(=O)c3ccc(C)o3)=C(O)C(=O)N2c2cc(C)on2)cc(OC)c1OC (stereo unspecified),531,-0.1% (inactive),-101% (inactive),125%,1.95,0.514,-0.298,19.3% (inactive),-0.507 (inactive),-9.6e-06 (inactive),0.00526 (inactive),inactive,-18.1% (inactive)
O=C(O)CC(C(=O)N(c1ccccc1)c1ccccc1)N1CCOCC1 (stereo unspecified),498,-4.7% (inactive),-103% (inactive),118%,-1.14,0.849,1.75,-7.01% (inactive),-0.576 (inactive),-4e-05 (inactive),0.00573 (inactive),inactive,-20.4% (inactive)
CCOc1nc(Oc2cccc(C(=O)O)c2)nc(Oc2cccc(C(=O)O)c2)n1,627,-14.8% (inactive),-46.5% (inactive),182%,0.0666,0.636,-0.0605,-1.12% (inactive),-0.538 (inactive),-3.4e-05 (inactive),0.00497 (inactive),inactive,6.3% (inactive)
N#CCCSCc1ccc(OCC(=O)O)cc1,547,-22.2% (inactive),-141% (inactive),138%,0.922,-1.08,0.0284,5.95% (inactive),-0.488 (inactive),-9.2e-05 (inactive),0.00635 (inactive),inactive,2.45% (inactive)
N/C(CCN1CCCCC1)=N/O,582,-29.9% (inactive),25.5% (inactive),169%,0.685,-0.291,-0.968,-4.27% (inactive),-0.418 (inactive),-9.2e-06 (inactive),0.00552 (inactive),inactive,12.2% (inactive)
Cc1ccc2[nH]c3c(N4CCCCCC4)ncnc3c2c1,377,-11.4% (inactive),-85.7% (inactive),159%,1.13,-0.284,-0.123,-3.5% (inactive),-0.44 (inactive),-0.000151 (inactive),0.00355 (inactive),inactive,-9.6% (inactive)
Fc1ccc2[nH]c3c(N4CCN(c5ccccc5)CC4)ncnc3c2c1,424,5.2% (inactive),-109% (inactive),93.6%,-1.72,-0.345,0.928,6.04% (inactive),-0.334 (inactive),6.6e-06 (inactive),0.005 (inactive),inactive,-1.66% (inactive)
O=C1C=C(O)CC(c2cccs2)C1 (stereo unspecified),590,1.5% (inactive),-11.9% (inactive),126%,-0.072,-0.344,-0.148,-1.12% (inactive),-0.536 (inactive),-5.7e-05 (inactive),0.00523 (inactive),inactive,-9.61% (inactive)
COc1ccc(NC2CC(=O)N(C)C2=O)cc1 (stereo unspecified),334,-4.4% (inactive),15% (inactive),92.4%,-0.811,0.0749,1.77,7.42% (inactive),-0.424 (inactive),1.4e-05 (inactive),0.00509 (inactive),inactive,30.2% (inactive)
CCOC(=O)CSc1nc(N(C)C)nc(N(C)C#N)n1,570,-6.8% (inactive),-140% (inactive),113%,0.476,-0.876,-1.19,5.57% (inactive),-0.478 (inactive),-0.00031 (inactive),0.00712 (inactive),inactive,-9.74% (inactive)
CCOC(=O)C1=C(C(C)=O)C(c2cccnc2)C(C#N)=C(N)O1 (stereo unspecified),548,-5.1% (inactive),-109% (inactive),228%,0.844,-1.11,-0.0919,6.04% (inactive),-0.369 (inactive),-1e-05 (inactive),0.00521 (inactive),inactive,12.1% (inactive)
